Calls of active or inactive are those of the source. No cut-off for these calls is given here.
Columns and labels:
[1] = Stability of the compound in pH 7.4 phosphate buffer measured upto 30 mins by UV-Vis analysis; type: physicochemical; details: pH 7.4, 0.5 h
Method in brief: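 Dissolved in phosphate buffer pH 7.4; UV-visible absorption (OD) recorded over 30 min.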

[2] = test system: Mus musculus; assay: Protection against LPS-induced C57/BL6 mouse acute lung injury model assessed as improvement in structural distruption of lung tissue at 20 mg/kg via oral gavage preincubated for 30 mins followed by LPS stimulation for 6 hrs; type: functional, organism-based; details: time 6.5 hrs
Method in brief: (§1)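 Mice dosed 20 mg/kg by gavage (dexamethasone 20 mg/kg comparator), intratracheal LPS 5 mg/kg 30 min later, killed at 6 h. Right upper lobe fixed in paraformaldehyde, H&E; lung wet/dry ratio; BALF protein, total cells and neutrophils counted; n = 5 mice per group, mean ± SEM.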

[3] = test system: Mus musculus; assay: Protection against LPS-induced C57/BL6 mouse acute lung injury model assessed as reduction in protein concentration in BALF at 20 mg/kg via oral gavage preincubated for 30 mins followed by LPS stimulation for 6 hrs; type: functional, organism-based; details: time 6.5 hrs; method in brief: as §1
[4] = test system: Mus musculus; assay: Protection against LPS-induced sepsis in C57/BL6 mouse model assessed as reduction of lymph node hyperplasia at 20 mg/kg, po preincubated with compound followed by LPS stimulation for 1 hr by H and E staining based analysis; type: functional, organism-based
Method in brief: (§2)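 Mice given 20 mg/kg orally, then intraperitoneal LPS 20 mg/kg 1 h later; n = 12 per group. Kidney, liver, heart and spleen weighed; spleen sections H&E-stained for histology.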

[5] = Half life in rat at 10 mg/kg, po; type: ADME, organism-based; details: in vivo
Method in brief: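 Rats dosed intravenously at 1 mg/kg or orally at 10 mg/kg; plasma pharmacokinetic parameters AUC(0-t), Tmax, T1/2, Cmax and oral bioavailability F derived from the two routes.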

[6] = test system: THP-1; assay: Antiinflammatory activity in LPS-induced human THP-1 cells assessed as inhibition of LPS-induced IL-6 release preincubated for 30 mins followed by LPS stimulation for 24 hrs by ELISA method; type: functional, cell-based
Method in brief: (§3)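 THP-1 or LX-2 cells in DMEM with 10% FBS, 37 °C, 5% CO2. Pretreated 30 min at 10, 5, 2.5 or 1.25 μM, then LPS 0.5 μg/mL for 24 h. IL-6 and TNF-α in medium measured by ELISA, normalized to lysate total protein; mean ± SEM of 3 independent experiments.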

[7] = test system: J774.A1; assay: Antiinflammatory activity in LPS-induced mouse J774.A1 cells assessed as inhibition of LPS-induced TNF-alpha release preincubated for 30 mins followed by LPS stimulation for 24 hrs by ELISA method; type: functional, cell-based
Method in brief: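 Dose-response in J774A.1 cells: 30 min pretreatment at 10, 5, 2.5 or 1.25 μM, then LPS 0.5 μg/mL for 24 h. IL-6 and TNF-α by ELISA, normalized to lysate protein; IC50 from the dose-response; 3 independent experiments, mean ± SEM.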

[8] = test system: Mus musculus; assay: Antiinflammatory activity in LPS-induced C57/BL6 mouse acute lung injury model assessed as decrease in TNF-alpha level in BALF at 20 mg/kg via oral gavage preincubated for 30 mins followed by LPS stimulation for 6 hrs by ELISA; details: time 6.5 hrs
[9] = test system: Mus musculus; assay: Antiinflammatory activity in LPS-induced C57/BL6 mouse acute lung injury model assessed as decrease in IL-6 expression level at 20 mg/kg via oral gavage preincubated for 30 mins followed by LPS stimulation for 6 hrs by RT-qPCR method; type: functional, organism-based; details: time 6.5 hrs
Method in brief: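 Male C57BL/6 mice, six weeks old, n = 8 per group. Dosed 20 mg/kg orally 30 min before intratracheal LPS 5 mg/kg; dexamethasone 20 mg/kg as comparator. Lung tissue collected 6 h after LPS. RNA extracted with TRIzol; IL-6 and TNF-α transcripts by RT-qPCR, normalized to β-actin; n = 5 mice per group, mean ± SEM.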

[10] = test system: Mus musculus; assay: Protection against LPS-induced C57/BL6 mouse acute lung injury model assessed as reduction in number of total cells in BALF at 20 mg/kg via oral gavage preincubated for 30 mins followed by LPS stimulation for 6 hrs; type: functional, organism-based; details: time 6.5 hrs; method in brief: as §1
[11] = test system: Mus musculus; assay: Protection against LPS-induced sepsis in C57/BL6 mouse model assessed as reduction in demarcation between white and red pulp at 20 mg/kg, po preincubated with compound followed by LPS stimulation for 1 hr by H and E staining based analysis; type: functional, organism-based; method in brief: as §2
[12] = test system: Mus musculus; assay: Antiinflammatory activity in LPS-induced C57/BL6 mouse acute lung injury model assessed as decrease in TNF-alpha level in serum at 20 mg/kg via oral gavage preincubated for 30 mins followed by LPS stimulation for 6 hrs by ELISA; details: time 6.5 hrs
[13] = test system: THP-1; assay: Antiinflammatory activity in LPS-induced human THP-1 cells assessed as inhibition of LPS-induced TNF-alpha release preincubated for 30 mins followed by LPS stimulation for 24 hrs by ELISA method; type: functional, cell-based; method in brief: as §3
[14] = test system: Mus musculus; assay: Protection against LPS-induced sepsis in C57/BL6 mouse model assessed as improvement in survival rate at 20 mg/kg, po preincubated with compound followed by LPS stimulation for 1 hr and measured every 12 hrs by 6 days; type: functional, organism-based; details: time 6.0 day
Method in brief: (§4)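 Sepsis model in C57BL/6 mice, n = 12 per group: oral 20 mg/kg, then intraperitoneal LPS 20 mg/kg 1 h later; saline control. Survival checked every 12 h and body weight every 24 h for 6 days.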

[15] = test system: Mus musculus; assay: Protection against LPS-induced C57/BL6 mouse acute lung injury model assessed as improvement in alveolar wall thickening at 20 mg/kg via oral gavage preincubated for 30 mins followed by LPS stimulation for 6 hrs; type: functional, organism-based; details: time 6.5 hrs; method in brief: as §1
[16] = test system: Mus musculus; assay: Protection against LPS-induced sepsis in C57/BL6 mouse model assessed as reduction in weight loss at 20 mg/kg, po preincubated with compound followed by LPS stimulation for 1 hr and measured every 24 hrs by 6 days; type: functional, organism-based; details: time 6.0 day; method in brief: as §4
[17] = test system: J774.A1; assay: Antiinflammatory activity in LPS-induced mouse J774.A1 cells assessed as inhibition of LPS-induced IL-6 transcription preincubated for 0.5 hrs followed by LPS stimulation for 6 hrs by RT-qPCR method; type: functional, cell-based; details: dose 5-10 µM, time 6.5 hrs
Method in brief: (§5)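 J774A.1 or THP-1 cells pretreated 0.5 h at 10 or 5 μM, then LPS 0.5 μg/mL for 6 h. TRIzol RNA; IL-6, TNF-α and IL-1β transcripts by RT-qPCR, normalized to β-actin and control; 3 independent experiments, mean ± SEM.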

[18] = test system: J774.A1; assay: Antiinflammatory activity in LPS-induced mouse J774.A1 cells assessed as inhibition of LPS-induced TNF-alpha transcription preincubated for 0.5 hrs followed by LPS stimulation for 6 hrs by RT-qPCR method; type: functional, cell-based; details: dose 5-10 µM, time 6.5 hrs; method in brief: as §5
[19] = test system: THP-1; assay: Antiinflammatory activity in LPS-induced human THP-1 cells assessed as inhibition of LPS-induced IL-6 transcription preincubated for 0.5 hrs followed by LPS stimulation for 6 hrs by RT-qPCR method; type: functional, cell-based; details: dose 5-10 µM, time 6.5 hrs; method in brief: as §5
[20] = test system: J774.A1; assay: Antiinflammatory activity in LPS-induced mouse J774.A1 cells assessed as inhibition of LPS-induced IL-6 release at 10 uM preincubated for 30 mins followed by LPS stimulation for 24 hrs by ELISA method; type: functional; details: time 24.5 hrs
Method in brief: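 J774A.1 macrophages pretreated 30 min at 10 μM, then challenged with LPS 0.5 μg/mL for 24 h at 37 °C, 5% CO2. Medium IL-6 and TNF-α measured by ELISA, normalized to total lysate protein.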

Stability [1]: Stable | half-life [5]: 11.8 h | IC50 [6]: 1.33 µM | IC50 [7]: 2.4 µM | IC50 [13]: 1.67 µM
Structure (SMILES): COc1cc2nccc(Oc3ccc(NC(=O)c4cn(-c5ccccc5)c5ccccc5c4=O)cc3)c2cc1OC
Activity [2]: Active | Activity [3]: Active | Activity [4]: Active | inhibition ([7]; dose 1.25-10 µM, time 24.5 hrs): Dose-Dependent Effect | Activity [8]: Active | Activity [9]: Active | Activity [10]: Active | Activity [11]: Active | Activity [12]: Active | Activity [14]: Active | Activity [15]: Active | Activity [16]: Active | inhibition [17]: Dose-Dependent Effect | inhibition [18]: Dose-Dependent Effect | inhibition [19]: Dose-Dependent Effect | inhibition at 10 µM [20]: 75%

From ChEMBL document CHEMBL5346889, “Discovery of 4-oxo-N-phenyl-1,4-dihydroquinoline-3-carboxamide derivatives as novel anti-inflammatory agents for the treatment of acute lung injury and sepsis” (Eur J Med Chem, 2023)
